{"source": "paper PMC3144758", "about": "(Bioorganic chemistry, 2010)", "molecular_target": "Tip60 (Homo sapiens, UniProt Q92993)", "sequence (Q92993 whole entry)": "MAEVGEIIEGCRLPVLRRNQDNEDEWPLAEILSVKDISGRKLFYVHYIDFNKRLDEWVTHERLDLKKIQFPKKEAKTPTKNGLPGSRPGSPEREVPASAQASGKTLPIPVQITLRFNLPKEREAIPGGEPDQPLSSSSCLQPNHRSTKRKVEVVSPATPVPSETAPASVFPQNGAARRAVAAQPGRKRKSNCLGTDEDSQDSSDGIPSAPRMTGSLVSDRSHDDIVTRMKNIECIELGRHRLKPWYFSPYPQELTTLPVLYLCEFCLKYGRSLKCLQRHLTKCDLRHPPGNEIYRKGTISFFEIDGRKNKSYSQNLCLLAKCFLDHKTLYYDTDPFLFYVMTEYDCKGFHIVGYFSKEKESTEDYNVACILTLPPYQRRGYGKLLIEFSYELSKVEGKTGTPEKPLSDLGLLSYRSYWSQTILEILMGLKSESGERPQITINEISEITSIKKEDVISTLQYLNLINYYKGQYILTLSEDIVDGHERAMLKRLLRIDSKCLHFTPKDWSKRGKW", "test": "Radioactive HAT inhibition assay, Tip60", "format": "biochemical", "in_short": "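Recombinant Tip60 acetylates H4 N-terminal 20-mer peptide (100 μM) using [14C]acetyl-CoA (10 μM) at varied DMSO levels, 30 °C, in 50 mM HEPES pH 8.0, 0.1 mM EDTA, 50 μg/mL BSA, 1 mM DTT. Enzyme added after 5 min equilibration. Initial rates measured (<10% substrate consumed) by P81 filter binding, bicarbonate washes and scintillation. Readouts are fractional activity retained and IC50 (50% activity blocked). Runs at least twice.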"}
{"molecule": "C[S+](C)[O-]", "note": "[DMSO]", "values": [{"measurement": "IC50 of DMSO on Tip60 activity", "setting": "DMSO (v/v), H4-20 100 μM, [14C]acetyl-CoA 10 μM", "value": 37, "unit": "%"}, {"measurement": "Retained activity of Tip60", "setting": "at 30% of DMSO", "value": 90, "unit": "%"}]}
